This is an account of results in ChEMBL document CHEMBL2429843 (J Med Chem, 2013).

The structures appear in SMILES notation. The source made the active and inactive calls. The calls are words filed in the database; no cut-off is given here.

Series [1] can be described thus: Aqueous solubility of the compound. The format is physicochemical. The settings on record: buffer.
A short description of series [2]: Inhibition of Pseudomonas aeruginosa TrmD using S-[methyl-3H] adenosyl-L-methionine as substrate assessed as leucine-tRNA methylation after 1 hr by scintillation proximity assay. In short, it runs like this:
(§1)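 Radiometric SPA: TrmD in 50 mM HEPES pH 7.5 with 5 mM MgCl2 (E. coli and K. pneumoniae 10 nM, S. aureus 10 nM, P. aeruginosa 5 nM, H. influenzae 4 nM in enzyme reagent), mixed 1:1 with a reagent of 0.05 μM [3H]SAM, 2 μM unlabelled SAM and 2 μM synthetic E. coli leucine-tRNA. Compounds are 2-fold serial DMSO dilutions. Incubation is 1 h at room temperature.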
Background: In a scintillation proximity assay essentially only radioactivity close to the scintillant gives light.

Series [3] can be described thus: Inhibition of Escherichia coli TrmD using S-[methyl-3H] adenosyl-L-methionine as substrate assessed as leucine-tRNA methylation after 1 hr by scintillation proximity assay. In outline: as §1
The nature of series [4]: Inhibition of Staphylococcus aureus TrmD using S-[methyl-3H] adenosyl-L-methionine as substrate assessed as leucine-tRNA methylation after 1 hr by scintillation proximity assay. In outline:
as §1

A short description of series [5]: Inhibition of Haemophilus influenzae TrmD using S-[methyl-3H] adenosyl-L-methionine as substrate assessed as leucine-tRNA methylation after 1 hr by scintillation proximity assay. In outline:
as §1

Series [6] can be described thus: Selectivity ratio of IC50 for Staphylococcus aureus TrmD to IC50 for Escherichia coli TrmD.
Series [7] can be described thus: Selectivity ratio of IC50 for Escherichia coli TrmD to IC50 for Pseudomonas aeruginosa TrmD.
A further series relates to Klebsiella pneumoniae. Kind of series: Inhibition of Klebsiella pneumoniae TrmD using S-[methyl-3H] adenosyl-L-methionine as substrate assessed as leucine-tRNA methylation after 1 hr by scintillation proximity assay. In short, it runs like this: as §1
A short description of series [8]: Inhibition of Acinetobacter baumannii TrmD using S-[methyl-3H] adenosyl-L-methionine as substrate assessed as leucine-tRNA methylation after 1 hr by scintillation proximity assay.
A short description of series [9]: Selectivity ratio for Escherichia coli TrmD over human SET7/9.
The target of series [10] is Protein arginine N-methyltransferase 1 (Homo sapiens) (UniProt Q99873). Nature of the series: Inhibition of human PRMT1 at 20 uM relative to control.
Series [11] deals with T1, Histone-lysine N-methyltransferase SETD7 (Homo sapiens) (UniProt Q8WTS6).
T1 sequence (whole entry): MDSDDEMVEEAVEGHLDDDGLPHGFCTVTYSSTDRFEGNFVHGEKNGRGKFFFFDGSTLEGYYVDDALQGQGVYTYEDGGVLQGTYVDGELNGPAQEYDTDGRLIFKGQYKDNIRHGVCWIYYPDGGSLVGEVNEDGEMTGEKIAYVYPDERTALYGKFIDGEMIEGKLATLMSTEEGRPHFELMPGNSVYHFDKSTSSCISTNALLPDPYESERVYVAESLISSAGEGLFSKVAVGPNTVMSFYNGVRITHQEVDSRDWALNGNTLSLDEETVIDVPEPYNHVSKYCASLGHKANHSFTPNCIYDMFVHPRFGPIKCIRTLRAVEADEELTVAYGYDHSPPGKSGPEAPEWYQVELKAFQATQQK
Nature of the series: Inhibition of human SET7/9 at 20 uM relative to control.

Series [12] can be described thus: Selectivity ratio for Escherichia coli TrmD over human PRMT1.
The nature of series [13]: Dissociation constant, pKa of the compound. It counts as physicochemical.
Series [14] deals with T1, Histone-lysine N-methyltransferase SETD7 (Homo sapiens). Nature of the series: Inhibition of human SET7/9.
The next series deals with Haemophilus influenzae. Nature of the series: Antibacterial activity against recombinant Haemophilus influenzae harboring acrB::cap mutant assessed as growth inhibition by broth microdilution method. It counts as functional. On the technique in general: In broth dilution the organism is exposed to a series of concentrations in liquid medium.

Protein arginine N-methyltransferase 1 (Homo sapiens), sequence (Q99873 whole entry, looked up): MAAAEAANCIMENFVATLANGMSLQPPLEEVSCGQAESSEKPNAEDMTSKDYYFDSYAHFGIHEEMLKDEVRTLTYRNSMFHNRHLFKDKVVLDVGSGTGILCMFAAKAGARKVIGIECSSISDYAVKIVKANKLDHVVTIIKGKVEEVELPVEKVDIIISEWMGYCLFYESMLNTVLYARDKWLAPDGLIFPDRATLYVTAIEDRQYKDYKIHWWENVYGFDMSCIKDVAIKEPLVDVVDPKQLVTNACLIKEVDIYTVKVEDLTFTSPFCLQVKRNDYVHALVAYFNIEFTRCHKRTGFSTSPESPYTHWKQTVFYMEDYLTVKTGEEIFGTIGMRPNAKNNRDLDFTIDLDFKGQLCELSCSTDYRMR

As to `COc1ccc(-c2n[nH]c(N)n2)cc1`, the solubility (in general, the concentration that dissolves in the medium under given conditions) in series [1] is greater than 500 µM.
As to `O=C(NCc1ccc(CN2CC[C@H](O)C2)cc1)c1csc2nc[nH]c(=O)c12`, the IC50 (as a rule, the concentration at which inhibition is half-maximal) in series [2] amounted to 0.12 µM; in [3], 0.4 µM; in series [4], 6.3 µM; in series [5], 0.6 µM; with Klebsiella pneumoniae, 0.63 µM; in series [8] it was 0.63 µM. Also, the results for the Ratio IC50 in series [6] and in [7] were 5 and 10, respectively.
Turning to `NCCN1CCN(Cc2ccc(CNC(=O)c3csc4nc[nH]c(=O)c34)cc2)CC1`, the Selectivity ratio in series [9] and in series [12] was 50 in each case. The IC50 was determined as 0.4 µM in series [3], 2.7 µM in series [4] and 0.44 µM in [5]. Also, the inhibition in series [10] and in series [11] was less than 10% in each case.
For `O=C(NCc1ccc(CN2CCNCC2)cc1)c1csc2nc[nH]c(=O)c12`, the Selectivity ratio in series [9] and in series [12] was 50 throughout. Also, the IC50 was 0.89 µM in series [3], 7.6 µM in series [4] and 1.6 µM in series [5]. The inhibition in series [10] and in series [11] was less than 10% throughout.
As to `N=C(NCc1ccc(CNC(=O)c2csc3nc[nH]c(=O)c23)cc1)NC1CC1`, the Selectivity ratio in series [9] and in series [12] was 50 in each case. In addition, the IC50 came out at 0.19 µM in series [3], 2.9 µM in [4] and 0.49 µM in series [5]. Besides, the inhibition in series [10] and in series [11] was less than 10% each time.
With `O=C(NCc1ccc(CN2CCC(O)CC2)cc1)c1csc2nc[nH]c(=O)c12`, the Selectivity ratio in series [9] and in series [12] was 50 throughout. Also, the results for the half-maximal inhibitory concentration (IC50) in series [3], in series [4] and in series [5] were 0.44 µM, 7.3 µM and 1.3 µM, respectively. In addition, the inhibition in [10] and in series [11] was less than 10% throughout.
As to `NC1CN(Cc2ccc(CNC(=O)c3csc4nc[nH]c(=O)c34)cc2)C1`, the IC50 in series [2] was 0.25 µM; in [3], 0.33 µM; in series [4] it was 1.8 µM; in [5], 0.33 µM; in the series with Klebsiella pneumoniae it was 1.3 µM; in [8] it was 1.3 µM. For the same compound, the values for the Ratio IC50 in series [6] and in series [7] were 5 and 10, respectively.
In turn, `Cc1[nH]c2c(=O)n(C3CCNCC3)ccc2c1Cl` gave a solubility in series [1] greater than 500 µM.
Turning to `NC1CCCN(Cc2ccc(CNC(=O)c3csc4nc[nH]c(=O)c34)cc2)C1` (centres undefined), the Selectivity ratio in series [9] and in series [12] was 50 each time. In addition, the figures for the IC50 in series [3], in series [4] and in series [5] were 0.33 µM, 5.2 µM and 0.66 µM, respectively. Moreover, the inhibition in series [10] and in [11] was less than 10% throughout.
Take `O=C(NCc1ccc(CN2CC[C@@H](O)C2)cc1)c1csc2nc[nH]c(=O)c12`: the IC50 in series [2] was found to be 0.063 µM; in series [3], 0.29 µM; in series [4] it was 2.7 µM; in [5] it was 0.42 µM; with Klebsiella pneumoniae it was 0.51 µM; in series [8], 0.24 µM. Also, the Ratio IC50 in series [6] worked out at 5; in [7] it was 10.
On to `O=C(NCc1ccc(CNCc2ncc[nH]2)cc1)c1csc2nc[nH]c(=O)c12`, for which the Selectivity ratio in [9] and in series [12] was 50 throughout. Besides, the pKa (in general, the negative logarithm of the acid dissociation constant) in [13] was 6.5. Further, the IC50 in series [2] is 0.067 µM; in [3] it was 0.52 µM; in series [4], 8.2 µM; in series [5] it was 1.5 µM; in the series with Klebsiella pneumoniae, 0.31 µM; in [8], 0.23 µM. Further, the inhibition in series [10] and in series [11] was less than 10% throughout. Besides, the Ratio IC50 came to 5 in [6] and 10 in series [7].
Consider `O=c1[nH]cnc2onc(-c3ccccc3)c12`, for which the solubility in [1] is greater than 500 µM. Moreover, the half-maximal inhibitory concentration (IC50) in [3] is 4.8 µM; in [4], 6.7 µM; in series [5] it was 1.1 µM.
For the compound `NCCNCc1ccc(CNC(=O)c2csc3nc[nH]c(=O)c23)cc1`, the Selectivity ratio in series [9] and in [12] was 50 each time. Further, the IC50 in series [2] came out at 0.044 µM; in [3], 0.44 µM; in series [4], 7.4 µM; in series [5], 0.33 µM; in the series with Klebsiella pneumoniae, 0.61 µM; in series [8], 0.74 µM. Also, the inhibition in series [10] and in series [11] was less than 10% each time. In addition, the Ratio IC50 was determined as 5 in [6] and 10 in series [7].
`NCc1ccc(CNC(=O)c2csc3nc[nH]c(=O)c23)cc1`: the Selectivity ratio in series [9] and in series [12] was 50 each time. The compound also gave a pKa in series [13] of 14.4. The IC50 was 0.098 µM in series [2]; 0.91 µM in series [3]; 4.3 µM in series [4]; 0.56 µM in series [5]; 0.83 µM in the series on Klebsiella pneumoniae; 0.61 µM in [8]. Further, the inhibition in series [10] and in [11] was less than 10% throughout. The Ratio IC50 in [6] is 5; in [7], 10.
In [1], `c1ccc2[nH]c(-c3cnco3)cc2c1` came in with a solubility greater than 500 µM.
Consider `NC1CCN(Cc2ccc(CNC(=O)c3csc4nc[nH]c(=O)c34)cc2)CC1`, for which the Selectivity ratio in series [9] and in series [12] was 50 throughout. In addition, the IC50 in series [2] was less than 0.039 µM; in series [3], 0.18 µM; in series [4], 1.2 µM; in series [5], 0.33 µM; in the series on Klebsiella pneumoniae, 0.35 µM; in series [8], 0.58 µM. Moreover, the inhibition in series [10] and in series [11] was less than 10% in each case. Also, the Ratio IC50 in series [6] was determined as 5; in [7], 10.
In the case of `Nc1ncnc2c1ncn2[C@@H]1O[C@H](C[C@@H](N)CC[C@H](N)C(=O)O)[C@@H](O)[C@H]1O` [SINEFUNGIN], the inhibition (usually the share of the control response that was lost under treatment) in series [14] is “Active”. The IC50 came out at 11 µM in [3], 160 µM in series [4] and 1.9 µM in series [5].
With `O=c1[nH]cnc2scc(C3CCNC3)c12` (centres undefined), the IC50 in series [3], in series [4] and in [5] was greater than 200 µM in each case.
Consider `O=C(NCc1ccncc1)c1csc2nc[nH]c(=O)c12`, for which the IC50 is 19 µM in series [3], 72 µM in [4] and 8.2 µM in [5].
Consider `O=C(NCc1ccc(CN2CCC(O)C2)cc1)c1csc2nc[nH]c(=O)c12` (centres undefined), for which the Selectivity ratio in series [9] and in series [12] was 50 in each case. Besides, the 50% inhibitory concentration (IC50) in series [3] came to 0.42 µM; in series [4] it was 4.4 µM; in series [5], 0.37 µM. Besides, the MIC with Haemophilus influenzae amounted to 3.1 µM. For the same compound, the inhibition in [10] and in [11] was less than 10% throughout.
For `O=c1[nH]cnc2sccc12`, the IC50 turned out to be 120 µM in [3], 1340 µM in series [4] and 144 µM in [5].
In turn, `Cc1cccc2nc[nH]c(=O)c12` showed a solubility in series [1] greater than 500 µM.
As for `Cn1cc(-c2csc3nc[nH]c(=O)c23)cn1`, the results for the IC50 in series [3], in series [4] and in [5] were 2.1 µM, 34 µM and 0.67 µM, respectively.
In the same order, the values of `O=C(NCc1ccc(CN2CCN(CCO)CC2)cc1)c1csc2nc[nH]c(=O)c12` are 0.47 µM, 14 µM and 1.6 µM.
